Reference: ChEMBL document CHEMBL3616441, “Discovery of a Selective and CNS Penetrant Negative Allosteric Modulator of Metabotropic Glutamate Receptor Subtype 3 with Antidepressant and Anxiolytic Activity in Rodents” (J Med Chem, 2015)
pEC50, pIC50: −log10 of the molar value. Active and inactive are the calls of the source. No cut-off for these calls is given here.

Target: Metabotropic glutamate receptor 5 (Rattus norvegicus, UniProt P31424)
Experiment: Modulation of rat mGlu5 receptor assessed as calcium mobilization by cell based fluorescence assay
Type: functional
Conditions: not given
Method in brief: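 Calcium mobilization assay with fluorescence read-out in cells expressing mGlu5; full concentration-response curves; % Glu Max is the amplitude of response with 30 μM test compound as a percentage of the maximal response to 100 μM glutamate; values averaged over n-3.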

Metabotropic glutamate receptor 5, sequence (P31424 whole entry): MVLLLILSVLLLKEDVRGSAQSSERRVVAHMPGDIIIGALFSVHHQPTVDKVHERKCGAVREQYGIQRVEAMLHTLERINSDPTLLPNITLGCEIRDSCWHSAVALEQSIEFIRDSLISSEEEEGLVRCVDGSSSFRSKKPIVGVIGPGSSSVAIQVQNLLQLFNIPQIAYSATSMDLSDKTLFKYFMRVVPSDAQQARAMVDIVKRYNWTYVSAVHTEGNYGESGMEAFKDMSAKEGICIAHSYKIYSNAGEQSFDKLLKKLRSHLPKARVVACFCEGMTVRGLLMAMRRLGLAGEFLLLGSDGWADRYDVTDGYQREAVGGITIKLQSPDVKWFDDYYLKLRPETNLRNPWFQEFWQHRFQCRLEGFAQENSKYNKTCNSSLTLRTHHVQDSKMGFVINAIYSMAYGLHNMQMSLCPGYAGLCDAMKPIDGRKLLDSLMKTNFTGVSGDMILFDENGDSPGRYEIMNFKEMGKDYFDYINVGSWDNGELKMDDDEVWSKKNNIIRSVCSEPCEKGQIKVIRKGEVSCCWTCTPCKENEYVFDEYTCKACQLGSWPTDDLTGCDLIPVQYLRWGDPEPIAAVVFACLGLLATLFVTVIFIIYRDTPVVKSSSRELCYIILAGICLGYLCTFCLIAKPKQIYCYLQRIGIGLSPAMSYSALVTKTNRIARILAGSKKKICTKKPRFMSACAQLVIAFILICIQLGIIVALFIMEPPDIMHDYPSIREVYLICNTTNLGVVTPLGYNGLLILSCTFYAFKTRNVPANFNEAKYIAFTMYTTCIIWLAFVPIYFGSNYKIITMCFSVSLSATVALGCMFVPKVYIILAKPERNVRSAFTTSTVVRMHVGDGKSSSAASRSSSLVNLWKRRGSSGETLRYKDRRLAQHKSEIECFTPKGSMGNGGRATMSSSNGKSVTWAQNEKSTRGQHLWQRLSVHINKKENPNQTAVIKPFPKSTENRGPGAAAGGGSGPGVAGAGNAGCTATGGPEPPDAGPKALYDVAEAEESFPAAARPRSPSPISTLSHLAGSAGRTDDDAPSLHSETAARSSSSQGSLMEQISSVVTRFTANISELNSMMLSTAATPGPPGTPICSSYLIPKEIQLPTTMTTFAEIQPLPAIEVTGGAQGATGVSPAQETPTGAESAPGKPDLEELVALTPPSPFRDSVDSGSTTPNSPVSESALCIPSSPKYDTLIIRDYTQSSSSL

SMILES	pEC50
C[C@@H]1CN(c2cccc(F)c2F)C(=O)c2cc(COc3ccc(F)cn3)nn21	5.68
Cc1cccc(N2C[C@@H](C)n3nc(COc4ccc(F)cn4)cc3C2=O)c1	< 5.00
C[C@@H]1CN(c2c(F)cccc2F)C(=O)c2cc(COc3ccc(F)cn3)nn21	5.91
C[C@@H]1CN(c2cncc(C#N)c2)C(=O)c2cc(COc3ccc(Cl)cn3)nn21	< 4.52
C[C@@H]1CN(c2cc(F)ccc2F)C(=O)c2cc(COc3ccc(F)cn3)nn21	< 5.00
COc1ccnc(OCc2cc3n(n2)[C@H](C)CN(c2ccc(F)cc2)C3=O)c1	< 5.00
COc1cccc(N2C[C@@H](C)n3nc(COc4ccc(F)cn4)cc3C2=O)c1	< 5.00
C[C@@H]1CN(c2ccccc2F)C(=O)c2cc(COc3ccc(F)cn3)nn21	< 5.00
COc1ccccc1N1C[C@@H](C)n2nc(COc3ccc(Cl)cn3)cc2C1=O	< 5.00
C[C@@H]1CN(c2ccccn2)C(=O)c2cc(COc3ccc(Cl)cn3)nn21	< 4.52
C[C@@H]1CN(c2ccc(F)cn2)C(=O)c2cc(COc3ccc(F)cn3)nn21	5.01
C[C@@H]1CN(c2ccc(F)cc2)C(=O)c2cc(COc3cc(C(F)(F)F)ccn3)nn21	< 5.00
C[C@@H]1CN(c2cncc(F)c2)C(=O)c2cc(COc3ccc(Cl)cn3)nn21	< 4.52
Cc1ccccc1N1C[C@@H](C)n2nc(COc3ccc(F)cn3)cc2C1=O	< 5.00
C[C@@H]1CN(c2cccc(F)n2)C(=O)c2cc(COc3ccc(Cl)cn3)nn21	< 5.00
C[C@@H]1CN(c2ccc(F)cc2)C(=O)c2cc(COc3cccc(Cl)c3)nn21	< 5.00

System: not listed separately
Experiment: Half life in rat at 0.2 mg/kg, iv administered as cassette dose
Type: ADME, organism-based
Conditions: in vivo

SMILES	half-life [min]
C[C@@H]1CN(c2cncc(C#N)c2)C(=O)c2cc(COc3ccc(Cl)cn3)nn21	59
C[C@@H]1CN(c2cncc(F)c2)C(=O)c2cc(COc3ccc(Cl)cn3)nn21	30

System: not listed separately
Experiment: Plasma clearance in rat at 0.2 mg/kg, iv administered as cassette dose
Type: ADME, organism-based
Conditions: not given

SMILES	clearance [L/h/kg]
C[C@@H]1CN(c2cncc(C#N)c2)C(=O)c2cc(COc3ccc(Cl)cn3)nn21	1.32
C[C@@H]1CN(c2cncc(F)c2)C(=O)c2cc(COc3ccc(Cl)cn3)nn21	3

Target: Metabotropic glutamate receptor 5 (Rattus norvegicus) (UniProt P31424)
Sequence (P31424 21-1203 limits assumed): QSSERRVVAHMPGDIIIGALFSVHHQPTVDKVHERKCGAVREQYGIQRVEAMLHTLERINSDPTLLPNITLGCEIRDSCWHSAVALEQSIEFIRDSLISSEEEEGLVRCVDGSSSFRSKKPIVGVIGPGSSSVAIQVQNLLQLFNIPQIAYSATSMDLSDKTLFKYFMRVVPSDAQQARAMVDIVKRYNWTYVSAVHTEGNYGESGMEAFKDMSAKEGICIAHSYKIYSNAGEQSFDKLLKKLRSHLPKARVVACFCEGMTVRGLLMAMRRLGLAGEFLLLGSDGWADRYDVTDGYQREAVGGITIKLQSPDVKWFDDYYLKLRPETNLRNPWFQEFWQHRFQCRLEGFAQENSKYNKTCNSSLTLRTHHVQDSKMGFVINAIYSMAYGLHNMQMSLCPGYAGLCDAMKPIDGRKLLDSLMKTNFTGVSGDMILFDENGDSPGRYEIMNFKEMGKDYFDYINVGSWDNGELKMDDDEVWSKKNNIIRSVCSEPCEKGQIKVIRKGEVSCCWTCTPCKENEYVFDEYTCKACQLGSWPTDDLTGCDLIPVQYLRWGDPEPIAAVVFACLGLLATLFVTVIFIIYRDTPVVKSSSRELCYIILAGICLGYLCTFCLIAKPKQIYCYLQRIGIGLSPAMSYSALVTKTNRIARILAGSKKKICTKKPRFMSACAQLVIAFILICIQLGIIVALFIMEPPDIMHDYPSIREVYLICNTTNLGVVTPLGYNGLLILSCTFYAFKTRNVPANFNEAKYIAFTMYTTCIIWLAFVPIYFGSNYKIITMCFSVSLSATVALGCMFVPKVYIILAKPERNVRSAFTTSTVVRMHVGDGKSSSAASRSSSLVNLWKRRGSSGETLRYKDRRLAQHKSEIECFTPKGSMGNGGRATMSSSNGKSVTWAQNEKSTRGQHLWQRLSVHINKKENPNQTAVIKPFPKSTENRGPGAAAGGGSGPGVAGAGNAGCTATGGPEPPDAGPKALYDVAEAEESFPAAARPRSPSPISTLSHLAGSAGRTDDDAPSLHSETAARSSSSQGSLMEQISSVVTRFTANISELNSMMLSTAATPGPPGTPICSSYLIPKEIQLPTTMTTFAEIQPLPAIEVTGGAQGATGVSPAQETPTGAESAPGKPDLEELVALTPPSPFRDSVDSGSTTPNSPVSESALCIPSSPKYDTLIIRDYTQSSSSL
Experiment: Negative allosteric modulation of rat mGlu5 receptor assessed as calcium mobilization by cell based fluorescence assay
Type: functional
Conditions: not given

SMILES	Activity
C[C@@H]1CN(c2cccc(F)c2F)C(=O)c2cc(COc3ccc(F)cn3)nn21	Active
Cc1cccc(N2C[C@@H](C)n3nc(COc4ccc(F)cn4)cc3C2=O)c1	Active
C[C@@H]1CN(c2c(F)cccc2F)C(=O)c2cc(COc3ccc(F)cn3)nn21	Active
C[C@@H]1CN(c2cc(F)ccc2F)C(=O)c2cc(COc3ccc(F)cn3)nn21	Active
COc1ccnc(OCc2cc3n(n2)[C@H](C)CN(c2ccc(F)cc2)C3=O)c1	Active
COc1cccc(N2C[C@@H](C)n3nc(COc4ccc(F)cn4)cc3C2=O)c1	Active
C[C@@H]1CN(c2ccccc2F)C(=O)c2cc(COc3ccc(F)cn3)nn21	Active
COc1ccccc1N1C[C@@H](C)n2nc(COc3ccc(Cl)cn3)cc2C1=O	Active
C[C@@H]1CN(c2ccc(F)cn2)C(=O)c2cc(COc3ccc(F)cn3)nn21	Active
C[C@@H]1CN(c2ccc(F)cc2)C(=O)c2cc(COc3cc(C(F)(F)F)ccn3)nn21	Active
Cc1ccccc1N1C[C@@H](C)n2nc(COc3ccc(F)cn3)cc2C1=O	Active
C[C@@H]1CN(c2cccc(F)n2)C(=O)c2cc(COc3ccc(Cl)cn3)nn21	Active
C[C@@H]1CN(c2ccc(F)cc2)C(=O)c2cc(COc3cccc(Cl)c3)nn21	Active

System: Plasma
Experiment: Fraction unbound in rat plasma
Type: ADME, cell-free
Conditions: not given

SMILES	Fu
C[C@@H]1CN(c2cccc(F)c2F)C(=O)c2cc(COc3ccc(F)cn3)nn21	0.092
Cc1cccc(N2C[C@@H](C)n3nc(COc4ccc(F)cn4)cc3C2=O)c1	0.051
C[C@@H]1CN(c2c(F)cccc2F)C(=O)c2cc(COc3ccc(F)cn3)nn21	0.064
C[C@@H]1CN(c2cncc(C#N)c2)C(=O)c2cc(COc3ccc(Cl)cn3)nn21	0.078
C[C@@H]1CN(c2cc(F)ccc2F)C(=O)c2cc(COc3ccc(F)cn3)nn21	0.089
C[C@@H]1CN(c2ccccc2F)C(=O)c2cc(COc3ccc(F)cn3)nn21	0.098
C[C@@H]1CN(c2ccccn2)C(=O)c2cc(COc3ccc(Cl)cn3)nn21	0.051
C[C@@H]1CN(c2cncc(F)c2)C(=O)c2cc(COc3ccc(Cl)cn3)nn21	0.092

Target: Metabotropic glutamate receptor 5 (Rattus norvegicus) (UniProt P31424)
Experiment: Modulation of rat mGlu5 receptor assessed as assessed as calcium mobilization at 30 uM by cell based fluorescence assay
Type: functional
Conditions: not given

SMILES	Activity [%]
C[C@@H]1CN(c2cccc(F)c2F)C(=O)c2cc(COc3ccc(F)cn3)nn21	21
Cc1cccc(N2C[C@@H](C)n3nc(COc4ccc(F)cn4)cc3C2=O)c1	36.6
C[C@@H]1CN(c2c(F)cccc2F)C(=O)c2cc(COc3ccc(F)cn3)nn21	50.8
C[C@@H]1CN(c2cc(F)ccc2F)C(=O)c2cc(COc3ccc(F)cn3)nn21	18.8
COc1ccnc(OCc2cc3n(n2)[C@H](C)CN(c2ccc(F)cc2)C3=O)c1	54.7
COc1cccc(N2C[C@@H](C)n3nc(COc4ccc(F)cn4)cc3C2=O)c1	59.7
C[C@@H]1CN(c2ccccc2F)C(=O)c2cc(COc3ccc(F)cn3)nn21	29.1
COc1ccccc1N1C[C@@H](C)n2nc(COc3ccc(Cl)cn3)cc2C1=O	58.5
C[C@@H]1CN(c2ccc(F)cn2)C(=O)c2cc(COc3ccc(F)cn3)nn21	7
C[C@@H]1CN(c2ccc(F)cc2)C(=O)c2cc(COc3cc(C(F)(F)F)ccn3)nn21	12.9
Cc1ccccc1N1C[C@@H](C)n2nc(COc3ccc(F)cn3)cc2C1=O	35.8
C[C@@H]1CN(c2cccc(F)n2)C(=O)c2cc(COc3ccc(Cl)cn3)nn21	24.8
C[C@@H]1CN(c2ccc(F)cc2)C(=O)c2cc(COc3cccc(Cl)c3)nn21	32.8

Target: Metabotropic glutamate receptor 3 (Rattus norvegicus) (UniProt P31422)
Sequence (P31422 23-879 limits assumed): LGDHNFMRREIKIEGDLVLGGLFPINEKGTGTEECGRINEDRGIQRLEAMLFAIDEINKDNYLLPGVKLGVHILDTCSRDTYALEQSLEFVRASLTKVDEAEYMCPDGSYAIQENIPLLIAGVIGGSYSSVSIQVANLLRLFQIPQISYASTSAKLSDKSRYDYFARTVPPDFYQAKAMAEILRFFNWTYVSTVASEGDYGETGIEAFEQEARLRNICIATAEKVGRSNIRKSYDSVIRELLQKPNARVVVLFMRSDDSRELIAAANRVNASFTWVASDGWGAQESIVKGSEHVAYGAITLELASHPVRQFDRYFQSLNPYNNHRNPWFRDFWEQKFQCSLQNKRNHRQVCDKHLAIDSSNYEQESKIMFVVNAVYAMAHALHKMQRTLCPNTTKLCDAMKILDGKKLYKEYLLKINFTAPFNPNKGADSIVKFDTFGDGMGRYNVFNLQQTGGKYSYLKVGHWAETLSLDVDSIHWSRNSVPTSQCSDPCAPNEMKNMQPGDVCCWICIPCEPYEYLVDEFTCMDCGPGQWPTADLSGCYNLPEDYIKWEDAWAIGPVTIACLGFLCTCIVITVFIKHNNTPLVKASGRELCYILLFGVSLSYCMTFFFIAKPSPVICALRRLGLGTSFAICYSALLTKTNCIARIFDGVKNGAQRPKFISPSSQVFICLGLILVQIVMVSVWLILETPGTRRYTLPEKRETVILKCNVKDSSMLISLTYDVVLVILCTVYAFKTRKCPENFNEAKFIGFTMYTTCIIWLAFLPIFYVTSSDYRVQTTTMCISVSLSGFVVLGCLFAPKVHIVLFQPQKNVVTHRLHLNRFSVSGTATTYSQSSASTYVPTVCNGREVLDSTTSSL
Experiment: Negative allosteric modulation of rat mGlu3 receptor assessed as amplitude response at 30 uM relative to glutamate
Conditions: not given
Method in brief: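 Calcium mobilization in cell line stably expressing rat mGlu3 with promiscuous Gα15; fluorescence read-out; amplitude of glutamate response with 30 μM test compound expressed as percentage of maximal response (100 μM glutamate); average of n = 3.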

SMILES	Activity [%]
C[C@@H]1CN(c2cccc(F)c2F)C(=O)c2cc(COc3ccc(F)cn3)nn21	2.15
Cc1cccc(N2C[C@@H](C)n3nc(COc4ccc(F)cn4)cc3C2=O)c1	1.93
C[C@@H]1CN(c2c(F)cccc2F)C(=O)c2cc(COc3ccc(F)cn3)nn21	1.49
C[C@@H]1CN(c2cncc(C#N)c2)C(=O)c2cc(COc3ccc(Cl)cn3)nn21	1.08
C[C@@H]1CN(c2cc(F)ccc2F)C(=O)c2cc(COc3ccc(F)cn3)nn21	2.62
COc1ccnc(OCc2cc3n(n2)[C@H](C)CN(c2ccc(F)cc2)C3=O)c1	-0.18
COc1cccc(N2C[C@@H](C)n3nc(COc4ccc(F)cn4)cc3C2=O)c1	1.02
C[C@@H]1CN(c2ccccc2F)C(=O)c2cc(COc3ccc(F)cn3)nn21	1.53
COc1ccccc1N1C[C@@H](C)n2nc(COc3ccc(Cl)cn3)cc2C1=O	1.29
C[C@@H]1CN(c2ccccn2)C(=O)c2cc(COc3ccc(Cl)cn3)nn21	1.07
C[C@@H]1CN(c2ccc(F)cn2)C(=O)c2cc(COc3ccc(F)cn3)nn21	1.31
C[C@@H]1CN(c2ccc(F)cc2)C(=O)c2cc(COc3cc(C(F)(F)F)ccn3)nn21	1.62
C[C@@H]1CN(c2cncc(F)c2)C(=O)c2cc(COc3ccc(Cl)cn3)nn21	1.85
Cc1ccccc1N1C[C@@H](C)n2nc(COc3ccc(F)cn3)cc2C1=O	1.72
C[C@@H]1CN(c2cccc(F)n2)C(=O)c2cc(COc3ccc(Cl)cn3)nn21	1.75
C[C@@H]1CN(c2ccc(F)cc2)C(=O)c2cc(COc3cccc(Cl)c3)nn21	1.96

System: Brain
Experiment: Fraction unbound in rat brain
Type: ADME, tissue-based
Conditions: not given

SMILES	Fu
C[C@@H]1CN(c2cncc(C#N)c2)C(=O)c2cc(COc3ccc(Cl)cn3)nn21	0.033

Target: Metabotropic glutamate receptor 3 (Rattus norvegicus, UniProt P31422)
Sequence (P31422 whole entry): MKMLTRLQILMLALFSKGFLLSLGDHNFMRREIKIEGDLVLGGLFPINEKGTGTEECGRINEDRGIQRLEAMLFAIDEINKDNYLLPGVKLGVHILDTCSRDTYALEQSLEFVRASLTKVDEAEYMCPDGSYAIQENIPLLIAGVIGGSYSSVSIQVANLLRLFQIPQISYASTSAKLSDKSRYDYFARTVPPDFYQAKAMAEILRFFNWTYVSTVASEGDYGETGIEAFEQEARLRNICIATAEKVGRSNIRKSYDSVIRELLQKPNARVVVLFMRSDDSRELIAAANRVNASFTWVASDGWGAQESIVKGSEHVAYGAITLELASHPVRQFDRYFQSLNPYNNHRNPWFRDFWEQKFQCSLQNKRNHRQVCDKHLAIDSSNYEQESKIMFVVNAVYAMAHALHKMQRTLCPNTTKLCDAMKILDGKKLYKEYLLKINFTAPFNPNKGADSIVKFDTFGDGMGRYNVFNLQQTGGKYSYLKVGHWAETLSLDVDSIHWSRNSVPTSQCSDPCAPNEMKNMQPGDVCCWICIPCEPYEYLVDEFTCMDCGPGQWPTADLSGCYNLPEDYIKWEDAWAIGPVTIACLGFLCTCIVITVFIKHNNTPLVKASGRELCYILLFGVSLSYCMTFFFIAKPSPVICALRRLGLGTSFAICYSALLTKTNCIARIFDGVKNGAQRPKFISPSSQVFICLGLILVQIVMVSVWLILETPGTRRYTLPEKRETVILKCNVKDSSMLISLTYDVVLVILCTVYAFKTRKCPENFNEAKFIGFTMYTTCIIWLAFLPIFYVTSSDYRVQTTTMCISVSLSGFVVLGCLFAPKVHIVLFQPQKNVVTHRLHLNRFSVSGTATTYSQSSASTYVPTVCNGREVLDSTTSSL
Experiment: Negative allosteric modulation of rat mGlu3 receptor assessed as calcium mobilization by cell based fluorescence assay
Type: functional
Conditions: not given
Method in brief: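 Cell line stably expressing rat mGlu3 with the promiscuous G-protein Gα15. Calcium mobilization with fluorescence read-out, inhibition of the glutamate response. Full concentration-response curves, top concentration 30 μM. % Glu Max is the response with 30 μM test compound as a percentage of the maximal response to 100 μM glutamate. Values averaged over n-3.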

SMILES	pIC50
C[C@@H]1CN(c2cccc(F)c2F)C(=O)c2cc(COc3ccc(F)cn3)nn21	6.74
Cc1cccc(N2C[C@@H](C)n3nc(COc4ccc(F)cn4)cc3C2=O)c1	6.67
C[C@@H]1CN(c2c(F)cccc2F)C(=O)c2cc(COc3ccc(F)cn3)nn21	6.74
C[C@@H]1CN(c2cncc(C#N)c2)C(=O)c2cc(COc3ccc(Cl)cn3)nn21	6.22
C[C@@H]1CN(c2cc(F)ccc2F)C(=O)c2cc(COc3ccc(F)cn3)nn21	6.91
COc1ccnc(OCc2cc3n(n2)[C@H](C)CN(c2ccc(F)cc2)C3=O)c1	5.43
COc1cccc(N2C[C@@H](C)n3nc(COc4ccc(F)cn4)cc3C2=O)c1	6.70
C[C@@H]1CN(c2ccccc2F)C(=O)c2cc(COc3ccc(F)cn3)nn21	6.79
COc1ccccc1N1C[C@@H](C)n2nc(COc3ccc(Cl)cn3)cc2C1=O	6.16
C[C@@H]1CN(c2ccccn2)C(=O)c2cc(COc3ccc(Cl)cn3)nn21	6.48
C[C@@H]1CN(c2ccc(F)cn2)C(=O)c2cc(COc3ccc(F)cn3)nn21	6.46
C[C@@H]1CN(c2ccc(F)cc2)C(=O)c2cc(COc3cc(C(F)(F)F)ccn3)nn21	5.78
C[C@@H]1CN(c2cncc(F)c2)C(=O)c2cc(COc3ccc(Cl)cn3)nn21	6.32
Cc1ccccc1N1C[C@@H](C)n2nc(COc3ccc(F)cn3)cc2C1=O	6.46
C[C@@H]1CN(c2cccc(F)n2)C(=O)c2cc(COc3ccc(Cl)cn3)nn21	6.53
C[C@@H]1CN(c2ccc(F)cc2)C(=O)c2cc(COc3cccc(Cl)c3)nn21	5.79

System: not listed separately
Experiment: Volume of distribution at steady state in rat at 0.2 mg/kg, iv administered as cassette dose
Type: ADME, organism-based
Conditions: in vivo, read-out: Vdss

SMILES	Vd [L/kg]
C[C@@H]1CN(c2cncc(C#N)c2)C(=O)c2cc(COc3ccc(Cl)cn3)nn21	1.4
C[C@@H]1CN(c2cncc(F)c2)C(=O)c2cc(COc3ccc(Cl)cn3)nn21	1.9
